Measured values reported in ChEMBL document CHEMBL5576142, “Exploring 2-Sulfonylpyrimidine Warheads as Acrylamide Surrogates for Targeted Covalent Inhibition: A BTK Story” (J Med Chem, 2024).
Activity calls are given as the source filed them. The rule behind the calls is not given here.

How the values were obtained:
[1] = test system: Epidermal growth factor receptor (Homo sapiens), P00533 [T790M]; assay: Inhibition of EGFR T790M mutant (unknown origin) expressed in expressed in Escherichia coli BL21 at 1 uM incubated for 1 hr by Eurofins-KinomeScan assay relative to control
[2] = test system: Epidermal growth factor receptor (Homo sapiens), P00533 [G719S]; assay: Inhibition of EGFR G719S mutant (unknown origin) expressed in expressed in Escherichia coli BL21 at 1 uM incubated for 1 hr by Eurofins-KinomeScan assay relative to control
[3] = test system: Epidermal growth factor receptor (Homo sapiens), P00533 [L861Q]; assay: Inhibition of EGFR L861Q mutant (unknown origin) expressed in expressed in Escherichia coli BL21 at 1 uM incubated for 1 hr by Eurofins-KinomeScan assay relative to control
[4] = test system: Epidermal growth factor receptor (Homo sapiens), P00533 [G719C]; assay: Inhibition of EGFR G719C mutant (unknown origin) expressed in expressed in Escherichia coli BL21 at 1 uM incubated for 1 hr by Eurofins-KinomeScan assay relative to control
[5] = biological target: T1, Tyrosine-protein kinase BTK (Homo sapiens, UniProt Q06187); assay: Inhibition of BTK in anti-IgM induced human OCILY7 cells assessed as increase in calcium flux at 250 nM incubated for […] followed by anti-IgM and Pluronic F127 stimulation measured after […] by Fluo-3 AM based flow cytometry; type: cell-based; conditions: time 5.0 hrs
[6] = biological target: T1, Tyrosine-protein kinase BTK
[7] = biological target: T1, Tyrosine-protein kinase BTK; conditions: OCILY7, dose 500.0 nM, time 1.0 hrs
[8] = biological target: T1, Tyrosine-protein kinase BTK; conditions: OCILY7, dose 500.0 nM, time 1.0 hrs; remark: listed apart in the source
[9] = biological target: T1, Tyrosine-protein kinase BTK; conditions: OCILY7, dose 500.0 nM, time 1.0 hrs; remark: listed apart in the source
[10] = biological target: T1, Tyrosine-protein kinase BTK; conditions: OCILY7, dose 500.0 nM, time 1.0 hrs; remark: listed apart in the source
[11] = biological target: T1, Tyrosine-protein kinase BTK; conditions: OCILY7, dose 500.0 nM, time 1.0 hrs; remark: listed apart in the source
[12] = biological target: T1, Tyrosine-protein kinase BTK; assay: Covalent inhibition of full-length BTK (unknown origin) expressed in Escherichia coli BL21 (DE3) at 100 nM incubated for 1 hr in presence of ATP by ADP-Glo kinase assay relative to control
[13] = Stability in human plasma assessed as parent compound remaining incubated for 3 hrs by UPLC-MS analysis; type: ADME, cell-free; conditions: read-out: Stability
TMD8 [14] = assay: Downregulation of NFKBID gene expression in human TMD8 cells at 1 uM incubated for 8 hrs by RNA-sequencing analysis; type: functional, cell-based
Procedure, shortened: (§1)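 TMD8 cells (RPMI-1640, 10% FBS, penicillin/streptomycin, 2 mM glutamine) exposed to compound or DMSO vehicle for 8 h; total RNA extracted for RNA-seq. Differential expression versus DMSO scored at FDR < 0.01 with log2 fold change beyond ±0.5.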

TMD8 [15] = assay: Downregulation of LTA gene expression in human TMD8 cells at 1 uM incubated for 8 hrs by RNA-sequencing analysis; type: functional, cell-based; procedure, shortened: as §1
TMD8 [16] = assay: Downregulation of EGR2 gene expression in human TMD8 cells at 1 uM incubated for 8 hrs by RNA-sequencing analysis; type: functional, cell-based; procedure, shortened: as §1
TMD8 [17] = assay: Downregulation of CD83 gene expression in human TMD8 cells at 1 uM incubated for 8 hrs by RNA-sequencing analysis; type: functional, cell-based; procedure, shortened: as §1
TMD8 [18] = assay: Downregulation of NR4A1 gene expression in human TMD8 cells at 1 uM incubated for 8 hrs by RNA-sequencing analysis; type: functional, cell-based; procedure, shortened: as §1
TMD8 [19] = assay: Downregulation of IL-10 gene expression in human TMD8 cells at 1 uM incubated for 8 hrs by RNA-sequencing analysis; type: functional, cell-based; procedure, shortened: as §1
[20] = GSH reactivity in PBS buffer at pH 7.4 assessed as pseudo-first order rate constant incubated upto 6 hrs at 20 degreeC by LC-MS analysis; type: physicochemical; conditions: pH 7.4, 6 h
Procedure, shortened: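 Compound at 100 μM with 1 mM GSH (10 equiv) in PBS pH 7.4, containing 100 μM 4-hydroxybenzoic acid as internal standard and 5% v/v DMSO, held at 20 °C. LC-MS traces taken every 10 min. Normalized integrals plotted against time to give a pseudo-first-order rate constant. Run in triplicate.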

[21] = biological target: T1, Tyrosine-protein kinase BTK; assay: Inhibition of NanoLuc fused BTK (unknown origin) transiently transfected in HEK293 cells incubated for 1 hr by NanoBRET assay; type: cell-based
TMD8 [22] = assay: Induction of apoptosis in human TMD8 cells assessed as viable cells at 1000 nM incubated for 72 hrs by Annexin-V/PI staining based flow cytometry (reference value: 66 %); type: functional; conditions: read-out: Activity
TMD8 [23] = assay: Induction of apoptosis in human TMD8 cells assessed as early apoptotic cells at 10 nM incubated for 72 hrs by Annexin-V/PI staining based flow cytometry (reference value: 4.8 %); type: functional
TMD8 [24] = assay: Induction of apoptosis in human TMD8 cells assessed as early apoptotic cells at 1000 nM incubated for 72 hrs by Annexin-V/PI staining based flow cytometry (reference value: 4.8 %); type: functional
TMD8 [25] = assay: Induction of apoptosis in human TMD8 cells assessed as late apoptotic cells at 10 nM incubated for 72 hrs by Annexin-V/PI staining based flow cytometry (reference value: 25.4 %); type: functional
TMD8 [26] = assay: Induction of apoptosis in human TMD8 cells assessed as late apoptotic cells at 100 nM incubated for 72 hrs by Annexin-V/PI staining based flow cytometry (reference value: 25.4 %); type: functional
TMD8 [27] = assay: Induction of apoptosis in human TMD8 cells assessed as necrotic cells at 10 nM incubated for 72 hrs by Annexin-V/PI staining based flow cytometry (reference value: 3 %); type: functional
TMD8 [28] = assay: Induction of apoptosis in human TMD8 cells assessed as necrotic cells at 100 nM incubated for 72 hrs by Annexin-V/PI staining based flow cytometry (reference value: 3 %); type: functional
TMD8 [29] = assay: Induction of apoptosis in human TMD8 cells assessed as necrotic cells at 1000 nM incubated for 72 hrs by Annexin-V/PI staining based flow cytometry (reference value: 3 %); type: functional
TMD8 [30] = assay: Induction of necroptosis in human TMD8 cells assessed as upregulation of TRPM7 gene expression at 1 uM incubated for 8 hrs by RNA-sequencing analysis; type: functional, cell-based
Procedure, shortened: (§2)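 TMD8 cells (RPMI-1640, 10% FBS, glutamine) exposed to compound at 1 μM or DMSO for 8 h. Total RNA extracted and analysed by RNA-seq. Differential expression called against DMSO at FDR < 0.01 with |log2FC| > 0.5.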

TMD8 [31] = assay: Downregulation of CYP1A1 gene expression in human TMD8 cells at 1 uM incubated for 8 hrs by RNA-sequencing analysis; type: functional, cell-based; procedure, shortened: as §2
TMD8 [32] = assay: Induction of necroptosis in human TMD8 cells assessed as upregulation of RIPK1 gene expression at 1 uM incubated for 8 hrs by RNA-sequencing analysis; type: functional, cell-based; procedure, shortened: as §2
TMD8 [33] = assay: Induction of necroptosis in human TMD8 cells assessed as upregulation of TLR4 gene expression at 1 uM incubated for 8 hrs by RNA-sequencing analysis; type: functional, cell-based; procedure, shortened: as §2
TMD8 [34] = assay: Induction of necroptosis in human TMD8 cells assessed as upregulation of TNFSF10 gene expression at 1 uM incubated for 8 hrs by RNA-sequencing analysis; type: functional, cell-based; procedure, shortened: as §2
TMD8 [35] = assay: Induction of pyroptosis in human TMD8 cells assessed as upregulation of NLRP7 gene expression at 1 uM incubated for 8 hrs by RNA-sequencing analysis; type: functional, cell-based; procedure, shortened: as §2
TMD8 [36] = assay: Induction of pyroptosis in human TMD8 cells assessed as upregulation of TLR4 gene expression at 1 uM incubated for 8 hrs by RNA-sequencing analysis; type: functional, cell-based; procedure, shortened: as §2
TMD8 [37] = assay: Induction of pyroptosis in human TMD8 cells assessed as upregulation of TLR8 gene expression at 1 uM incubated for 8 hrs by RNA-sequencing analysis; type: functional, cell-based; procedure, shortened: as §2

Sequence of Epidermal growth factor receptor (Homo sapiens), P00533 [T790M] (P00533 whole entry T790M): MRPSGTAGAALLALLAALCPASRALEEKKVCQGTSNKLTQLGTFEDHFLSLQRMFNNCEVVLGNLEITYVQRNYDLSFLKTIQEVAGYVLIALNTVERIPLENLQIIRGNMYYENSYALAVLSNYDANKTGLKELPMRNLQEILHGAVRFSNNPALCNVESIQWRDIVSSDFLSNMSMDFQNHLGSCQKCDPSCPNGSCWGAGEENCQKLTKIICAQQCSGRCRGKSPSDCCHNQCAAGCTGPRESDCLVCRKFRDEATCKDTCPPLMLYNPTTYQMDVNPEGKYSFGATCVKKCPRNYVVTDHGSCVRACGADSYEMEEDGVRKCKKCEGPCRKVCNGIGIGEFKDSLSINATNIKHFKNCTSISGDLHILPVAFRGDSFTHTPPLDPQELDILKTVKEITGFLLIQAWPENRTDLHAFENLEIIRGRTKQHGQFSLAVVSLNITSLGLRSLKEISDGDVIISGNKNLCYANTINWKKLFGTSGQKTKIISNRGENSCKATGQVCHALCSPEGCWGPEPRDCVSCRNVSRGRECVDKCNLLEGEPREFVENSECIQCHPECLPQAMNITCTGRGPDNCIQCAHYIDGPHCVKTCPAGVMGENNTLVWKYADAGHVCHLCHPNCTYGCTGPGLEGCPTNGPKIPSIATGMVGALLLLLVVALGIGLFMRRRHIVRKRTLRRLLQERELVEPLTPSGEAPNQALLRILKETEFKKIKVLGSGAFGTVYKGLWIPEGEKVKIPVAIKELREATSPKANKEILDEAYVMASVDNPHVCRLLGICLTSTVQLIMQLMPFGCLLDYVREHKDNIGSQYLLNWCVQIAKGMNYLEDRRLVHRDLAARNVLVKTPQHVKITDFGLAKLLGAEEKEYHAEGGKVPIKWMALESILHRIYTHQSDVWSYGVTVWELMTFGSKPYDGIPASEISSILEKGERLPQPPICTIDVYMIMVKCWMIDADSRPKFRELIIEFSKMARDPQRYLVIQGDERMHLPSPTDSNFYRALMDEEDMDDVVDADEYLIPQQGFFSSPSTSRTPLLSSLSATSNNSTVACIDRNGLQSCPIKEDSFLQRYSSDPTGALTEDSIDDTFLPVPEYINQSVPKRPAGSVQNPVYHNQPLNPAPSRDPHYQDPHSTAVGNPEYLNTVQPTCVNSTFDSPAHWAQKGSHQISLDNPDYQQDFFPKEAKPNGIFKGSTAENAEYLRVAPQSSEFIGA
T1 sequence (Q06187 whole entry): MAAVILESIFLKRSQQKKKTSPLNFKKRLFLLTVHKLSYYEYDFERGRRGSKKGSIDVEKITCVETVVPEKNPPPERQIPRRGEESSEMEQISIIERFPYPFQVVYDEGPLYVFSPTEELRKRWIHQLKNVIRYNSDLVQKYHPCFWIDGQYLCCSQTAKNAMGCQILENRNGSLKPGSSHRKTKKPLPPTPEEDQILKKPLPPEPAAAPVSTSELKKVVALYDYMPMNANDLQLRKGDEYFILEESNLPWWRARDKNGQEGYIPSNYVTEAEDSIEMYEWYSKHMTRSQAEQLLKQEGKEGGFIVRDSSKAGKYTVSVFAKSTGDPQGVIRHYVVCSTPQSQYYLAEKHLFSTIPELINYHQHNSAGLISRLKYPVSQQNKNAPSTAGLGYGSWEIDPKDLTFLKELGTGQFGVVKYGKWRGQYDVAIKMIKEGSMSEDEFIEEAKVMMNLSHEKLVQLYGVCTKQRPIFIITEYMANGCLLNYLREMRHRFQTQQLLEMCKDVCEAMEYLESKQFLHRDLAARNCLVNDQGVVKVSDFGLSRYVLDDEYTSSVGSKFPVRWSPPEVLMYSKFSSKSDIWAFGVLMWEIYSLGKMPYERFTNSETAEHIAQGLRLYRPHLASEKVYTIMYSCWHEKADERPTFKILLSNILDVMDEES
Sequence of Epidermal growth factor receptor (Homo sapiens), P00533 [G719S] (P00533 whole entry G719S): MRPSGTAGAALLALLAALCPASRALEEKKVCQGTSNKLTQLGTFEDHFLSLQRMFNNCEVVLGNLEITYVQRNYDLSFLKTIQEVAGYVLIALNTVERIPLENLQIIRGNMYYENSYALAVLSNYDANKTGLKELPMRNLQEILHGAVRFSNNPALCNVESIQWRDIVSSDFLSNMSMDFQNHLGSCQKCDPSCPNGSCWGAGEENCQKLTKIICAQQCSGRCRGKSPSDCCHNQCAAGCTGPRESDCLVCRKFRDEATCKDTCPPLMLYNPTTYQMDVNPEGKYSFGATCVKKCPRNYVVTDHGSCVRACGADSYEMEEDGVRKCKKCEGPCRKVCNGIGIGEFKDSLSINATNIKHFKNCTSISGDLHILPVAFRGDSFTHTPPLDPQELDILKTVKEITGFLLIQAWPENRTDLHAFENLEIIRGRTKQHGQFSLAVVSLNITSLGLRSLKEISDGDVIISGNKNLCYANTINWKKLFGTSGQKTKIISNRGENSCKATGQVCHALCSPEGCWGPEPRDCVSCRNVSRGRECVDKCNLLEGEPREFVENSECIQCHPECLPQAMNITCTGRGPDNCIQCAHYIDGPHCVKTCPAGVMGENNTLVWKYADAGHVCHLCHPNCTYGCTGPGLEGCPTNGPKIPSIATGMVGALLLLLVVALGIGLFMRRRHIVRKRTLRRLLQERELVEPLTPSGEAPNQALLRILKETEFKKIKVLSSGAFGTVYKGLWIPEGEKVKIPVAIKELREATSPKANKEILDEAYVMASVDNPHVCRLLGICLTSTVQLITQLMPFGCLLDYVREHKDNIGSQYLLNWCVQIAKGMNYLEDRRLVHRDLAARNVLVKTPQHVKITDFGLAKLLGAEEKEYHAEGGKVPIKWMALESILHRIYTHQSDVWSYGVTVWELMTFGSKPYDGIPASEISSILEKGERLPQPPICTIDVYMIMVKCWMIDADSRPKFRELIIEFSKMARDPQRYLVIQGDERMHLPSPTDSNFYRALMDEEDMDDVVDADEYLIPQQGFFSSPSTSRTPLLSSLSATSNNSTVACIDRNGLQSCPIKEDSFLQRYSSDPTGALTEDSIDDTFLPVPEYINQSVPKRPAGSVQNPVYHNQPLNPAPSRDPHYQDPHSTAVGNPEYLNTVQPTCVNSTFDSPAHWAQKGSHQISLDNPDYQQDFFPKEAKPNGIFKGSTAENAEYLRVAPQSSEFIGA
Sequence of Epidermal growth factor receptor (Homo sapiens), P00533 [G719C] (P00533 whole entry G719C): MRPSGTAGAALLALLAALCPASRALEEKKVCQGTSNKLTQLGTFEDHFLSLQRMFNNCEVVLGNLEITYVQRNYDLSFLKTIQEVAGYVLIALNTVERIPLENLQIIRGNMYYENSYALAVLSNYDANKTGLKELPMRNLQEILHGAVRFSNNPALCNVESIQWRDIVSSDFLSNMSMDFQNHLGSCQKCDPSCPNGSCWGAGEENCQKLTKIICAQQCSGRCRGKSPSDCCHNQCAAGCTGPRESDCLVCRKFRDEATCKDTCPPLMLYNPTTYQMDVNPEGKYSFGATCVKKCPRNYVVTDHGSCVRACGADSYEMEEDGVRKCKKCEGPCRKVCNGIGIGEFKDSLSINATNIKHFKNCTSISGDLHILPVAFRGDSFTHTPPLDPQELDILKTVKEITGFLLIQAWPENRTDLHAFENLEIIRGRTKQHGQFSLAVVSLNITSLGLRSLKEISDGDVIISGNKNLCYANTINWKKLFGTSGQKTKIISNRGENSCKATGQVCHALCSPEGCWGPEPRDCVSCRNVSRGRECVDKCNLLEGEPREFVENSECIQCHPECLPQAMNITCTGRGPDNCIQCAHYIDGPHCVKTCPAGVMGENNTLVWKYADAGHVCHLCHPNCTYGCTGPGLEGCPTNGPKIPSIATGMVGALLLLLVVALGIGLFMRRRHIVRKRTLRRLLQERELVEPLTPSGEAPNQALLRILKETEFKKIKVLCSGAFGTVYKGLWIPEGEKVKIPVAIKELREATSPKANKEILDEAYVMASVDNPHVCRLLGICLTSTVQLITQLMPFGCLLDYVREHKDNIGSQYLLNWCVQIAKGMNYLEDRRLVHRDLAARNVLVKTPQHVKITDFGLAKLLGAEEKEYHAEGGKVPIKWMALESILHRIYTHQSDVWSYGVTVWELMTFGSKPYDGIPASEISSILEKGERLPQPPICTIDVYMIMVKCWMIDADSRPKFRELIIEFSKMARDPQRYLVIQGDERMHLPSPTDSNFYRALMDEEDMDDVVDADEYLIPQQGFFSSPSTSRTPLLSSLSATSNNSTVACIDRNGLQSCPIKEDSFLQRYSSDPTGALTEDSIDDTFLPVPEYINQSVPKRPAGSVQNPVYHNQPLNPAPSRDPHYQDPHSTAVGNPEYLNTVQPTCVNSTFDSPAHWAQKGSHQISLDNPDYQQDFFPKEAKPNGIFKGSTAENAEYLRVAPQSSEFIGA

SMILES	inhibition [1]	inhibition [2]	inhibition [3]	inhibition [4]	inhibition [7]	inhibition [8]	inhibition [10]	inhibition [11]	inhibition [12] [%]	also measured
Cc1cnc(S(C)(=O)=O)nc1N1CCC[C@H](n2nc(-c3ccc(Oc4ccccc4)cc3)c3c(N)ncnc32)C1	Active	Active	Active	Active	inactive	Active	inactive	inactive	–	inhibition [5]: Active; Kinact [6]: 0.007 s⁻¹; inhibition [9]: inactive
CCCCS(=O)(=O)c1ncc(C(=O)N2CCC[C@H](n3nc(-c4ccc(Oc5ccccc5)cc4)c4c(N)ncnc43)C2)cn1	–	–	–	–	–	–	–	–	40	–
CCOC(=O)c1cnc(S(C)(=O)=O)nc1N1CCC[C@H](n2nc(-c3ccc(Oc4ccccc4)cc3)c3c(N)ncnc32)C1	Active	Active	Active	Active	inactive	Active	inactive	inactive	> 95	remaining at 3 h [13]: 22%
C=CC(=O)N1CCC[C@@H](n2nc(-c3ccc(Oc4ccccc4)cc3)c3c(N)ncnc32)C1	–	–	–	–	–	–	–	–	–	Activity (TMD8 [14]): Active; Activity (TMD8 [15]): Active; Activity (TMD8 [16]): Active; Activity (TMD8 [17]): Active; Activity (TMD8 [18]): Active; Activity (TMD8 [19]): Active
CS(=O)(=O)c1nccc(C(=O)N2CCC[C@H](n3nc(-c4ccc(Oc5ccccc5)cc4)c4c(N)ncnc43)C2)n1	–	–	–	–	–	–	–	–	80	–
CNC(=O)c1cnc(S(C)(=O)=O)nc1N1CCC[C@H](n2nc(-c3ccc(Oc4ccccc4)cc3)c3c(N)ncnc32)C1	Active	Active	Active	Active	inactive	Active	inactive	inactive	–	K [20]: 47 10^-5/s; IC50 [21]: 0.6 nM; inhibition [5]: Active; viability at 1 µM (TMD8 [22]): 14.7%; Activity (TMD8 [23]): 3.4%; Activity (TMD8 [24]): 14.5%; Activity (TMD8 [25]): 26.6%; Activity (TMD8 [26]): 53%; Activity (TMD8 [27]): 3.9%; Activity (TMD8 [28]): 4.6%; Activity (TMD8 [29]): 4.5%; Activity (TMD8 [30]): Active; Activity (TMD8 [31]): Active; Activity (TMD8 [32]): Active; Activity (TMD8 [33]): Active; Activity (TMD8 [34]): Active; Activity (TMD8 [35]): Active; Activity (TMD8 [36]): Active; Activity (TMD8 [37]): Active; inhibition [9]: inactive
CS(=O)(=O)c1ncc(Cl)c(C(=O)N2CCC[C@H](n3nc(-c4ccc(Oc5ccccc5)cc4)c4c(N)ncnc43)C2)n1	–	–	–	–	–	–	–	–	80	–
COC(=O)c1cnc(S(C)(=O)=O)nc1N1CCC[C@H](n2nc(-c3ccc(Oc4ccccc4)cc3)c3c(N)ncnc32)C1	Active	Active	Active	Active	inactive	Active	inactive	inactive	–	–
CS(=O)(=O)c1ncc(C(=O)N2CCC[C@H](n3nc(-c4ccc(Oc5ccccc5)cc4)c4c(N)ncnc43)C2)cn1	–	–	–	–	–	–	–	–	80	–
Nc1ncnc2c1c(-c1ccc(Oc3ccccc3)cc1)nn2[C@H]1CCCN(C(=O)c2cnc(S(=O)(=O)c3ccccc3)nc2)C1	–	–	–	–	–	–	–	–	40	–
CCCCS(=O)(=O)c1nccc(C(=O)N2CCC[C@H](n3nc(-c4ccc(Oc5ccccc5)cc4)c4c(N)ncnc43)C2)n1	–	–	–	–	–	–	–	–	40	–
